Bioassay records deposited in PubChem by several laboratories.
T cell HTS – T cell immune modulation candidate; 330,000 tested, 0.068% active; response (vesicle binding), % at 7 µM; 2C CD8+ T cell-vesicle binding, flow cytometry; stronger effect = lower value; AID 2052;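 active means response, share of CD8 T cells binding vesicles, and their 90th percentile fluorescence all below set limits, cut at about 80% in these data, passing the limit was not always enough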;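 further: values below 100% mean blocked vesicle binding to the CD8+ T cells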
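Incubation: binding step 1.5 h, 37 °C, antibody labelling 20 min, ice; system: murine 2C transgenic CD8+ T lymphocytes; technique: cytometric PE anti-B7-1 and Alexa647 anti-CD8 signals after 1% paraformaldehyde fixation; also added: QL9-charged Drosophila Ld/ICAM-1/B7-1 vesicles; control set: naked versus QL9-loaded vesicles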
GRK2 aptamer HTS – human GRK2 inhibition via aptamer displacement; bead flow cytometry, FAM-aptamer displacement from GRK2; P25098; inhibition of aptamer binding, % at 10 µM; 330,000 tested, 0.59% active;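 active means inhibition of aptamer binding above 40%, roughly 3 SD of noise, on plates passing a quality check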;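 further: median bead fluorescence of bound FAM aptamer so fluorescent compounds give negative values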
Rin1-Abl PPI inh – blocks binding of human Rin1 to Abl; 360,000 tested, 0.4% active; AID 588664; TR-FRET Rin1/Abl binding, biochemical; inhibition, % at 7.35 µM; in the data active means inhibition above about 5%, passing the limit was not always enough
SKN-1 inh – inhibitors of C. elegans SKN-1; inhibition, % at 21.8 µM; C. elegans VP596 Pgst-4::GFP/RFP ratio, acrylamide-induced, 24 h; AID 624304; 360,000 tested, 0.49% active;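 active means interference check ratio from 0.5 to 1.5 plus GFP to RFP signal ratio inhibition reaching or exceeding a fixed threshold, cut at about 30% in these data, passing the limit was not always enough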
Myeloid diff 2 – myeloid differentiation induction; 360,000 tested, 1% active; ER-HoxA9 myeloid progenitors, lysozyme-GFP differentiation, flow cytometry; AID 624256; calls only at 10 µM;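 active means normalized GFP-positive differentiation at or above the plate's own cutoff, the solvent-only control mean plus 3 SD; inconclusive means no clear call, values can overlap the other calls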;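 further: cells exposed to compound for four days before flow analysis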
Rce1 inhib – blocks yeast Ras-converting enzyme; calls only; yeast membranes, quenched prenylated peptide cleavage fluorescence; Q03530; 290,000 tested, 0.27% active;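 active means fall in fluorescence gain of 50% or more versus controls, with final raw signal at or below 3038400; inconclusive means same 50% fall but final raw signal above 3038400; inactive means fall in fluorescence gain under 50%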
A number is an active result; 0 = inactive; ? = inconclusive; - = no result given; + = active, no number. Only some compounds are listed: those with a hit (about 2.6% of all), similar ones and a draw of the others.

SMILES	T cell HTS	GRK2 aptamer HTS	Rin1-Abl PPI inh	SKN-1 inh	Myeloid diff 2	Rce1 inhib
O=C(NCc1ccc(F)cc1)c1cc(C2CCCN(C(=O)c3ccc4ccccc4c3)C2)on1 (centres undefined)	-	-	0	0	0	-
CC1OC(c2ccccc2)OC2COC(c3ccccc3)OC12 (centres undefined)	-	-	0	36	0	-
COc1cccc(CN(C)C[C@@H]2OCc3ccccc3-c3c(n(C)c4ccccc34)C(=O)N([C@@H](C)CO)C[C@H]2C)c1	-	-	0	0	+	-
CN(CC(=O)Nc1ccc(Cl)c(C(F)(F)F)c1)S(=O)(=O)c1cnc[nH]1	-	-	0	0	0	-
CCSc1nc2c(c(=O)[nH]1)C(c1ccccn1)C1=C(CC(C)(C)CC1=O)N2 (centres undefined)	0	0	0	0	0	+
CCc1ccc2[nH]c(=O)c(C3C(C#N)=C(N)Oc4c3ccc3cccnc43)cc2c1 (centres undefined)	0	0	10	0	0	0
Cc1cc(C)c2ccc3c(C)c(C)nc3c2[nH]1	0	0	0	53	0	0
Cc1ccc2c(c1)C(=O)C(=O)N2CCCOc1ccccc1	0	0	0	0	0	+
O=C1NC(Cc2c[nH]c3ccccc23)C(=O)N1Cc1ccccc1 (centres undefined)	0	0	0	0	0	0
O=C1C=CC(=O)N1c1cccc2cccnc12	-	-	0	0	0	-
Cc1nc2ccccc2cc1C(=O)N/N=C/c1ccco1	0	0	0	0	0	0
CC(=O)Nc1ccc2ccccc2c1	0	0	0	0	0	0
CCCN1CCc2c(sc(NC(=S)NC(=O)c3ccccc3)c2C#N)C1	0	0	0	0	+	-
Cc1c(C#N)c(O)n(CCO)c(=O)c1N=Nc1ccccc1	0	0	0	40	0	0
COc1ccc(CN2CCC(C(=O)Nc3ccc(Oc4cccnc4)cc3)CC2)cc1	0	0	8.2	0	0	0
CCN(CC)CCCNC(=O)c1cc2c(-c3cccc(OC)c3)nn(C)c2s1	0	0	0	0	0	+
CC1CCCN(C(=O)C2CC(=O)N(c3ccc(Cl)cc3)C2)C1 (centres undefined)	0	0	0	0	0	0
c1ccc(-n2cnnc2SCc2nc3ccccc3s2)cc1	0	0	0	0	+	-
COc1ccc(-c2csc(NC(=O)c3ccccc3F)n2)cc1	0	-	0	0	0	0
CN(C)CCNC(=O)c1sc2nc(-c3ccccc3)cc(C(F)(F)F)c2c1N	0	0	0	0	+	0
Cc1sc2nc3c4ccccc4c(NCc4ccco4)nn3c(=O)c2c1C	0	0	0	0	+	-
O=C(Cn1cnc2ccccc21)N/N=C/c1cccc([N+](=O)[O-])c1	0	0	0	0	0	0
COC(=O)c1cc2c(ccn2-c2ccc(F)cc2)n1CC(C)C	0	0	0	0	0	0
Cc1oc(C)c2c(=O)ccc3c(c12)OC(N)=C(C#N)C3c1ccc(F)cc1 (centres undefined)	0	0	0	0	+	0
O=[N+]([O-])c1ccc(NCc2ccc(Cl)cc2)nc1	0	-	0	43.0	0	0
SMILES	T cell HTS	GRK2 aptamer HTS	Rin1-Abl PPI inh	SKN-1 inh	Myeloid diff 2	Rce1 inhib
CC(C)Oc1ccc(NC(=O)CCC(=O)O)cc1	0	0	0	0	0	0
COCc1cc(C)nc(SCC(=O)Nc2ccc3[nH]c(=O)[nH]c3c2)c1C#N	0	0	0	0	0	0
CN1C(=O)c2ccc(NC(=O)c3c(C(=O)O)cccc3[N+](=O)[O-])cc2C1=O	0	0	0	0	0	0
CCCCCC#CCC#CCC#CCC#CCCCC(=O)O	0	50.0	-	-	-	0
Cc1nc2ccccc2cc1C(=O)N/N=C/c1cccs1	0.0	0	0	0	0	0
CCCCCCN1C=C/C(=C\C=C(C#N)C#N)c2ccccc21	0	0	0	0	+	0
COC(=O)[C@H]1C[C@@]2(O)CN(S(=O)(=O)c3ccc(C)cc3)C[C@@]2(OC(=O)NCc2ccccc2F)C[C@H]1C(=O)OC	-	-	0	0	+	-
CCCCCOC(=O)C1C2C=CC3(CN(c4ccccc4C)C(=O)C13)O2 (centres undefined)	0	0	0	0	+	0
C[C@@]12CCC=C[C@H]1[C@H](c1ccc3ccccc3c1/C=C/c1ccccc1)N(Cc1ccccc1)C2=O	0	0	0	0	0	0
O=C1C(Cc2c[nH]c3ccccc23)NC(=S)N1Cc1ccccc1 (centres undefined)	0	0	0	0	0	+
CC(=O)N1C[C@H]2CON(C)[C@H]2C[C@H]1c1cccc(-c2cc(Cl)cc(Cl)c2)c1	-	-	0	0	0	-
c1ccc(-c2noc(CSc3nc4ccccc4o3)n2)cc1	0	0	0	44	0	0
CCn1c(=O)c(C(=O)NCc2ccccc2)c(O)c2ccccc21	0	0	0	0	0	0
O=C(c1ccc2nc[nH]c2c1)N1CCN(c2cccc(C(F)(F)F)c2)CC1	0	0	0	0	0	0
Cc1ccc(-c2nc(=S)c3c(n2Cc2cccnc2)CC(C)(C)OC3)cc1	0	0	0	0	0	0
COc1ccc(Cc2c(-c3ccco3)nc3ccc(Br)cn23)c(C)c1	-	-	0	0	0	-
CCCCOc1ccc(C(=O)OC2CC(C)N(C)CC2C)cc1 (centres undefined)	0	0	0	41.9	0	0
COc1ccc(/C=C2/SC(=S)N(Cc3ccccc3)C2=O)cc1O	0	0	0	0	0	0
Cc1cc(C)n2nc(CNS(=O)(=O)c3ccc(CC(C)C)cc3)nc2n1	0	0	0	0	0	0
O=C(O)c1nc(-c2ccccc2)n(-c2cccc(C(F)(F)F)c2)n1	0	0	0	0	0	0
O=C(N/N=C/c1ccccc1)c1cc(=O)[nH]c2ccccc12	0	0	0	0	0	0
Cc1cc(C)c2cc(C#N)c(N3CCCN(C(=S)NCCCN(C)C)CC3)nc2c1	0	0	0	0	0	0
COc1ccc(/C=N/NC(=O)CSc2n[nH]c(=O)[nH]c2=O)cc1	0	0	0	0	0	0
CCOc1cc(NC(=O)c2cnccn2)c(OCC)cc1NC(=O)c1cccc(F)c1	0	68.0	-	-	-	0
CN1CCN(c2ccc(-c3ccc4ccccc4n3)cc2)CC1	-	-	0	0	+	0
SMILES	T cell HTS	GRK2 aptamer HTS	Rin1-Abl PPI inh	SKN-1 inh	Myeloid diff 2	Rce1 inhib
COc1ccccc1OCCSc1nc2ccccc2n1CC(O)CO (centres undefined)	0	0	0	0	0	-
Cc1ccc(NC(=O)CSc2nc3ccccc3c3nc4ccccc4n23)cc1	0	0	0	0	-	0
COc1ccc(-c2cc(=O)c3ccc(O)cc3o2)cc1OC	-	-	0	0	0	-
Cc1csc(NC(=O)c2ccccc2O)n1	0	0	0	0	-	+
Cc1cccnc1NC(=O)CCn1c(=O)oc2ccccc21	0	0	0	0	0	0
Cc1ccc(/C=C2\CCC3=C2OC(N)=C(C#N)C3c2ccc(C)cc2)cc1 (centres undefined)	0	0	0	35.2	0	0
COCCNC(=O)c1cc2c(-c3ccccc3F)nn(C)c2s1	0	0	0	0	0	0
